11 compounds from publication PMC6697619 (Cell chemical biology, 2019) can be followed below.

Where “and” joins values, the source holds several entries; their conditions need not be identical. Equal values may be shown once. Entries after “also recorded” stand apart in the source; their conditions may differ. Read-outs that look alike come from different tables or passages of the source. Bounds are passed on as bounds.

Test [1] relates to HCT-116 colorectal cancer cells. As to the kind of experiment: XTT cell viability assay, HCT-116. Format: cell-based, human. To be noted: for GI50: read-out: GI50 HCT-116. For orientation: Tetrazolium assays rely on reduction of a dye to a coloured formazan, in cell work by metabolically active cells.
Test [2] concerns normal colon cells (CoN, ATCC CRL-1790). As to the kind of experiment: XTT cell viability assay, normal colon cells. Format: cell-based, human. To be noted: read-out: GI50 normal colon.
The subject of another test is tRNA (Lys,3). Briefly: DSF specificity screen, tRNA. To be noted: 5 μM compound, up to 5-fold molar excess. Format: binding. The gist of the method: (§1)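 Thermal melt by DSF with SYBR Green: each RNA was exposed to 5 μM test compound and its Tm was determined. Melts were run continuously up to 99°C at 0.09°C/s, with 5 acquisitions per °C and 0.75 s integration. Tm was taken as the half-denatured temperature from a 4PL sigmoidal fit of fluorescence against temperature.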

In another test the test system is HIV TAR. Briefly: DSF specificity screen, HIV TAR. Format: binding. To be noted: 5 μM compound, up to 5-fold molar excess. An outline of the steps:
as §1

Another test relates to pre-miR-638. Briefly: DSF specificity screen, pre-miR-638. Format: binding. To be noted: 5 μM compound, up to 5-fold molar excess. An outline of the steps: as §1
Test [3] relates to pre-miR-21. Briefly: Differential scanning calorimetry. Format: binding. To be noted: 30 μM pre-miR-21, 300 μM bPGN. The gist of the method:
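Pre-miR-21 (30 μM), with or without 300 μM test compound, in 0.25 mM Tris-HCl pH 7.5, 0.25 mM NaCl and 1.5% DMSO, degassed. The cell was pressurised to 30 psi and run through 8 alternating up/down scans at 60°C/hr with a 16 s filter. The first up scan was subtracted, the baseline corrected, and the data fitted to a non-2-state unfolding model to give Tm and enthalpy for each transition.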
For orientation: Differential scanning calorimetry records heat flow against a reference as temperature is scanned.

For the next test, the system named is miR-21. As to the kind of experiment: RT-qPCR of miR-21 expression in HCT-116 cells. To be noted: 50 nM, within 2 hours post-treatment. Format: cell-based, human. The gist of the method: (§2)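 HCT-116 cells at 50–60% confluence were given 50 nM test compound, and RNA was extracted at time points from 0 to 24 h. miRNAs were quantified by RT-qPCR with LNA primers: 95°C 10 min, then 45 cycles of 95°C 10 s, 60°C 1 min and 95°C 10 s. U6 snRNA served as reference and UniSp6 as spike-in control; run in triplicate.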

Test [4] concerns miRs -1246, -203a-3p, -200b-3p, -361. As to the kind of experiment: RT-qPCR of other miRs in HCT-116 cells. To be noted: 50 nM, 0-24 h. Format: cell-based, human. The gist of the method: as §2
For test [5], the system named is pre-miR-21. Briefly: RT-qPCR of pre-miR-21 expression in HCT-116 cells. Format: cell-based, human. To be noted: 50 nM, up to 24 hours post-treatment. In general terms: Quantitative PCR measures a nucleic acid by following its amplification.
Test [6] concerns the target Dicer-mediated processing of pre-miR-21 (Homo sapiens, UniProt Q9UPY3). As to the kind of experiment: Dicer processing assay. Format: biochemical. To be noted: for shift in Tm in the presence of Dicer: vs DMSO only control.
In the next test the test system is PDCD4. Briefly: RT-qPCR of PDCD4 transcript in HCT-116 cells. Format: cell-based, human.
The next test concerns PTEN. Briefly: RT-qPCR of PTEN transcript in HCT-116 cells. Format: cell-based, human.
Another test relates to Pdcd4 and PTEN. Briefly: Western blot of Pdcd4 and PTEN protein in HCT-116 cells. To be noted: 50 nM, within 24 hours post-treatment. Format: cell-based, human. The gist of the method: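 HCT-116 cells treated with 50 nM test compound were harvested at 0–36 h. Lysates were TCA/acetone precipitated, redissolved in 8 M urea, and 20 μg protein per lane was separated on 4–12% Bis-Tris gels, then dry-transferred to PVDF. Blots were probed with mouse anti-PDCD4 or anti-PTEN plus rabbit anti-GAPDH (internal control) and detected with IR-dye secondaries.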

Test [7] has as its system pre-miR-21. As to the kind of experiment: Differential scanning fluorimetry. Format: binding. To be noted: titration up to 20-25 μM.
Test [8] addresses pre-miR-21. Briefly: Fluorescence displacement assay. Format: binding. To be noted: data not shown.
The mark [9] stands for this setting: XTT, ATCC CRL-1790, 24 hours post-treatment.

Chain of Dicer-mediated processing of pre-miR-21 (Q9UPY3 whole entry): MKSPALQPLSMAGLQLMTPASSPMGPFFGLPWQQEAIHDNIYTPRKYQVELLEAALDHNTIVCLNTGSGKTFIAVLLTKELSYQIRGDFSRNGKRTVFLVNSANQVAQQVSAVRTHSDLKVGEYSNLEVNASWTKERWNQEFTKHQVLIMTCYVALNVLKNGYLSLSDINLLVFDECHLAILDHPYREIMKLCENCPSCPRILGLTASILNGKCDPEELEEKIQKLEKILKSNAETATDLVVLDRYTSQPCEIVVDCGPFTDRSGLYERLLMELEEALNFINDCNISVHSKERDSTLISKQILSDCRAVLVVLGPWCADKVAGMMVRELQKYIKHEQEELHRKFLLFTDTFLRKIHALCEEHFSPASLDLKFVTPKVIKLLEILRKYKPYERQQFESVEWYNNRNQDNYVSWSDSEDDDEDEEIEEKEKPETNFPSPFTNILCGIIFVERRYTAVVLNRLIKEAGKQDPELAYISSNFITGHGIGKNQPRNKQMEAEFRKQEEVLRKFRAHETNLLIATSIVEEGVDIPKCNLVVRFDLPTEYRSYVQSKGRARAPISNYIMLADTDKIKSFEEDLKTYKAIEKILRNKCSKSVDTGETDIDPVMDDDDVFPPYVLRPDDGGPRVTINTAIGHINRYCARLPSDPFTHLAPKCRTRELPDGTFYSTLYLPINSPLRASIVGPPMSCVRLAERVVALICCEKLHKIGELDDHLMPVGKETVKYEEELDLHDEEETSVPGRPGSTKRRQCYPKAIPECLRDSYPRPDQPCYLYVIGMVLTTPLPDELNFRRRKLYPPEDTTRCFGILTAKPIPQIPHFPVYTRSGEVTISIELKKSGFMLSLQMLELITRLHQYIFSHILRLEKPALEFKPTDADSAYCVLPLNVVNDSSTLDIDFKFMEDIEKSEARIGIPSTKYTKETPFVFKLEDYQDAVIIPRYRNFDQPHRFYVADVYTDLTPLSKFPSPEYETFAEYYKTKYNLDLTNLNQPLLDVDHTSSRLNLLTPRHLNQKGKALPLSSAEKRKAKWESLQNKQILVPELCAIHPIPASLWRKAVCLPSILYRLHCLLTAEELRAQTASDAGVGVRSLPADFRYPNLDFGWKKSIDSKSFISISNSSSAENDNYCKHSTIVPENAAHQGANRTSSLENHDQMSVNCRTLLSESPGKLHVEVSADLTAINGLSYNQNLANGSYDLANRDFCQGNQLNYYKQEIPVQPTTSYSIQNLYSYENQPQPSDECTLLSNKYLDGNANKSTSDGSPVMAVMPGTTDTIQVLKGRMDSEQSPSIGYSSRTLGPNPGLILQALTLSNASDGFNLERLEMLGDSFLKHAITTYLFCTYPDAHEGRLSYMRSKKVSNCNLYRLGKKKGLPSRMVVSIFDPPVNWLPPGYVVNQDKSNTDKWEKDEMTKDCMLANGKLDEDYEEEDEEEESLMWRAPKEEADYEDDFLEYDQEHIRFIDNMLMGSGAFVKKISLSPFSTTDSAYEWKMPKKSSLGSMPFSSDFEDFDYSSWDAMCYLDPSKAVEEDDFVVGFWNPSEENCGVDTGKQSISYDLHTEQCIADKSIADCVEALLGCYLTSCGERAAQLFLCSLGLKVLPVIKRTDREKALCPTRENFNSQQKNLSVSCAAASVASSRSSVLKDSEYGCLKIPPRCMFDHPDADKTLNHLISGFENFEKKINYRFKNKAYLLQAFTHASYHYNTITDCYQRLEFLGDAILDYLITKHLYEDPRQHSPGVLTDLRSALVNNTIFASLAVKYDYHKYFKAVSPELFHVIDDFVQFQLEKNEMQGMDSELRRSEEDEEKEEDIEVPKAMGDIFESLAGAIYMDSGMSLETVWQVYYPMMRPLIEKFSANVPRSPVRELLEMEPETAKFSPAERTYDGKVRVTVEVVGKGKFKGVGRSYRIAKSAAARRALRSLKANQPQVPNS

In the case of “1,5-bis[3-(2-hydroxyethylamino)propylamino]anthracene-9,10-dione hydrochloride [Compound 6]”, in test [1] (XTT, 24 hours post-treatment), the “GI50 HCT-116 in words” value is “high nanomolar” and the GI50 (in general, the concentration at which growth is held to half of that of the control) was 3200 ± 600 nM. Also, the 50% growth inhibitory concentration (GI50) in [2] (setting [9]) turned out to be 1100 ± 800 nM.

Take `CCCC[C@H]1CCCCCCc2[nH]c(/C=C3\N=CC(c4ccc[nH]4)=C3OC)cc21` [Compound 1, butylcycloheptyl prodiginine]: the “reduction of cell number” value in [1] (0.05 μM, 24-hours post-treatment) was found to be 55%. The cell death entry in [1] (concentration > 0.5 μM, 24 h) is “complete cell death”. For the same compound, the GI50 was 35 ± 3 nM in [1] (XTT, 24 hours post-treatment) and at least 10000 nM in test [2] (setting [9]). The IC50 in [1] (read-out: cellular growth inhibitory activity, HCT-116, as restated in text) is 35 nM and ~35 nM. Moreover, in the test with tRNA (Lys,3), the “Tm change of tRNA (Lys,3)” value is “did not significantly change the Tm”. Also, in the test with HIV TAR, the “Tm change of HIV TAR” value was “did not significantly change the Tm”. Besides, the “Tm change of pre-miR-638” value in the test with pre-miR-638 is reported as “did not significantly change the Tm; also recorded: no Tm shift was observed”. The “DSC thermal transition Tm1 of pre-miR-21 in the presence of compound” value with pre-miR-21 [3] was determined as 42.3 °C. Moreover, in the test with pre-miR-21 [3], the “DSC thermal transition Tm2 of pre-miR-21 in the presence of compound” value is 68.0 °C. Besides, in the test with miR-21, the “reduction of miR-21 levels” value is on record as ~ 80%. For the same compound, the “reduction of expression level of the other tested miRs” value in [4] was at most 30%. Further, the pre-miR-21 expression level result with pre-miR-21 [5] is “did not significantly change”. Also, the “shift in Tm in the presence of Dicer” value is −2.8 °C in [6] (50 μM compound, DSF) and −0.6 °C in [6] (100 μM compound, DSF). Moreover, in test [6] (50 and 100 μM, 10U Dicer per 10 μM pre-miR-21), the “inhibition of Dicer processing of pre-miR-21, gel shift” value was “dose dependent inhibition of Dicer processing”. Further, the “Tm of pre-miR-21 under Dicer reaction conditions” value in test [6] (in the presence of 10 μM compound, DSF) was 62.2 °C. Also, the PDCD4 transcript upregulation is 2 fold with PDCD4 (by 8 hours post-treatment) and 2 – 4 fold in the test with PDCD4 (by 36 hours post-treatment). The PTEN transcript upregulation in the test with PTEN (by 8 hours post-treatment) is listed as 2 fold; in the test on PTEN (by 36 hours post-treatment), 2 – 4 fold. Besides, in the test on Pdcd4 and PTEN, the “Pdcd4 and PTEN protein levels” value is given as “time dependent increase”.

In the case of `COC1=CC(c2cc3ccccc3[nH]2)=N/C1=C\c1[nH]c(C)cc1C` [Compound 2, obatoclax, reference compound], the GI50 in [1] (Homo sapiens, HCT-116, 24 h) is 100 ± 10 nM; in [2] (Homo sapiens, 24 h) it was at least 10000 nM.

Consider `CCCCCC1=C/C(=C/c2[nH]c(-c3ccc[nH]3)cc2OC)N=C1C` [Compound 3, prodigiosin, reference compound], for which the concentration for 50% growth inhibition (GI50) in test [1] (Homo sapiens, HCT-116, 24 h) is 240 ± 40 nM; in test [2] (Homo sapiens, 24 h) it was at least 10000 nM.

As to `CC[C@@]1(O)C[C@H](O[C@H]2C[C@H](N(C)C)[C@H](O)[C@H](C)O2)c2c(cc3c(c2O)C(=O)c2c(O)cccc2C3=O)[C@H]1C(=O)OC` [Compound 4, aklavin], in [1] (XTT, 24 hours post-treatment), the “GI50 HCT-116 in words” value is “high nanomolar”. Further, the 50% growth inhibitory concentration (GI50) in test [1] (XTT, 24 hours post-treatment) worked out at 570 ± 60 nM; in test [2] (setting [9]), 1700 ± 400 nM.

As for `COc1cc2c3c4c1Oc1cc5c(cc1O4)[C@@H](Cc1ccc(O)c(c1)Oc1ccc(cc1)C[C@@H]3N(C)CC2)N(C)CC5` [Compound 5, trigilletine], the concentration for 50% growth inhibition (GI50) in test [1] (Homo sapiens, HCT-116, 24 h) is 3500 ± 500 nM; in test [2] (Homo sapiens, 24 h), 1000 ± 200 nM. The “GI50 HCT-116 in words” value in [1] (XTT, 24 hours post-treatment) is “high nanomolar”.

As to `CN1CCCC2C(c3ccccc3)C(C3=NCCCC3)C(c3ccccc3)CC21` (stereo not drawn) [Compound 7, Lobinaline], the GI50 was at least 10000 nM in test [1] (XTT, 24 hours post-treatment) and above 10000 nM in test [2] (setting [9]).

Take `C[C@@H](N)C(=O)N[C@H]1CO[C@H](O)[C@H](N)[C@H]1O` [Compound 8, prumycin]: the GI50 in test [1] (XTT, 24 hours post-treatment) was at least 10000 nM; in test [2] (setting [9]) it was 5100 ± 100 nM.

Regarding `COc1cc2c3c(cc4ccccc4c3c1OC)N(C)CC2` [Compound 9, dehydronuciferin], the GI50 was at least 10000 nM in [1] (XTT, 24 hours post-treatment) and above 10000 nM in test [2] (setting [9]).

Regarding `O=c1[nH]cc(F)c(=O)[nH]1` [Compound 10, 5-fluorouracil, reference compound], the 50% growth inhibitory concentration (GI50) in test [1] (Homo sapiens, HCT-116, 24 h) is 720 ± 20 nM; in test [2] (Homo sapiens, 24 h) it was 2000 ± 200 nM.

In the case of `CC1(C)CCC(c2ccc(Cl)cc2)=C(CN2CCN(c3ccc(C(=O)NS(=O)(=O)c4ccc(N[C@H](CCN5CCOCC5)CSc5ccccc5)c(S(=O)(=O)C(F)(F)F)c4)cc3)CC2)C1` [Navitoclax], in the test on pre-miR-21 [7], the “interaction with pre-miR-21 in DSF” value is given as “no significant interaction”. In addition, at pre-miR-21 [8], the “apparent binding affinity (Kd app)” value is “did not show apparent binding affinity”.
